STEP inh = STEP (human) phosphatase inhibition; recombinant STEP, OMFP fluorogenic substrate, fluorescence; inhibition, % at 20 µM; 360,000 compounds, 0.25% hits; AID 588621;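 active = inhibition at 20 µM, scaled per plate between control wells, above about 37%, limit read from the data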
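System: isolated STEP enzyme; schedule: 20 min enzyme reaction at room temperature, protected from light; medium: Bis-Tris buffer pH 6.0, 2.5 mM DTT, 0.005% Tween 20; signal: fluorescence, 480/540 nm; dosing: single compound dose of 20 µM, 1% DMSO final; also added: OMFP substrate, 25 µM final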
SUMO1-SIM PPI = alters human SUMO1 binding to SIM partners | P63165 | SUMO1 binding to a labelled peptide, TR-FRET, 1 h | inhibition, % at 20 µM | 360,000 compounds, 0.33% hits | AID 602429; in the data active = inhibition above about 37%
Target sequence (P63165 whole entry, looked up): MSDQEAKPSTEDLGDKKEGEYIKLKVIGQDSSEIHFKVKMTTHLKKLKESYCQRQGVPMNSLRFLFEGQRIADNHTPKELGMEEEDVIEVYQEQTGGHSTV
GRK2 inh = blocks RNA aptamer binding to human GRK2; P25098; bead flow cytometry, FAM-aptamer displacement from GRK2; inhibition of aptamer binding, % at 10 µM; 330,000 compounds, 0.59% hits; AID 488847;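 active = inhibition of aptamer binding above 40%, roughly 3 SD of noise, on plates passing a quality check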;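 note: median bead fluorescence of bound FAM aptamer so fluorescent compounds give negative values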
LMPTP block = blocks human LMPTP phosphatase; recombinant LMPTP-A, OMFP fluorogenic substrate, fluorescence intensity; P24666; 360,000 compounds, 0.22% hits; inhibition, % at 20 µM;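 active = compounds that cut the enzyme signal by at least half of the control window in the single-dose screen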
Target sequence (P24666 whole entry, looked up): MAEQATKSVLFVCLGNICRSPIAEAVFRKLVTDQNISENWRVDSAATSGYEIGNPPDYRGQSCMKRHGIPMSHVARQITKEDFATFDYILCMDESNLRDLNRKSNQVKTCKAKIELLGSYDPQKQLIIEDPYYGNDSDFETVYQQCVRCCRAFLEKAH
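Test system: LMPTP-A phosphatase enzyme. Amount: LMPTP-A at 0.625 nM final in the reaction. Reagent: OMFP substrate, 400 µM final. Times: 50 min at room temperature. Signal: endpoint fluorescence intensity from OMFP dephosphorylation. Read-out basis: % inhibition. Benchmarks: no-enzyme and uninhibited controls.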
DNMT1 block = blocks human DNA methyltransferase DNMT1 | 360,000 compounds, 0.83% hits | DNMT1 molecular beacon, Hinp1I cleavage, fluorescence | P26358 | inhibition (reported as % activation of signal), % at 10 µM; in the data active = inhibition above about 50%
Scp-1 inhibitor = Scp-1 (human) phosphatase inhibition; Recombinant Scp1, phosphopeptide, malachite green phosphate absorbance; Q9GZU7; 340,000 compounds, 0.88% hits; inhibition, % at 20 µM; AID 493091;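 active = inhibition above about 50% at 20 µM, limit read from the data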
Target sequence (Q9GZU7 76-261 limits assumed): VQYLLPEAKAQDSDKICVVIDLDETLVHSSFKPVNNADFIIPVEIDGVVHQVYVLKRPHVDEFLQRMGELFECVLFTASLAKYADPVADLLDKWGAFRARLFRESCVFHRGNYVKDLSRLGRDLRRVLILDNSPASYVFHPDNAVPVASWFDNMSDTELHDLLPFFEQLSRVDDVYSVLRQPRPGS
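Test system – truncated SCP-1 phosphatase (76-261aa) · Reagent – Phosphorylated 17-residue peptide substrate · Incubation – 45 min room-temperature reaction, 5 min colour, 30 min stabiliser · Detection – colorimetric phosphate reagent with accelerator and stabiliser, absorbance at 630 nm · Measure – % inhibition at 20 µM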
Scp1 confirm = confirmation of human Scp-1 phosphatase inhibitors | AID 540281 | recombinant SCP-1 catalytic domain, phosphate release, malachite green absorbance | inhibition, % at 20 µM | shares compounds with Scp-1 inhibitor | 2,500 compounds, 61% hits
Scp-1 MG ctr = counter-screen for Scp-1 inhibitors: colorimetric interference; shares compounds with Scp-1 inhibitor; 2,500 tested, under 10 active; Colorimetric interference counterscreen, malachite green absorbance 630 nm; apparent inhibition (interference), % at 20 µM; AID 540313;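 note: compounds added after enzyme reaction finished so only phosphate colour detection is probed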
Scp-1 Tm shift = validation of human Scp-1 inhibitors by thermal shift binding; AID 540329; shares compounds with Scp-1 inhibitor; 1,500 compounds, 25% hits; thermal shift relative to vanadate control, % at 40 µM; Recombinant SCP1, Sypro Orange thermal shift Tm;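 active = substances whose mean melting-temperature shift, as a percentage of the reference inhibitor's shift, reaches about 5.3%, limit read from the data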
DNMT1 inh conf = confirmation of human DNMT1 inhibitors | shares compounds with DNMT1 block | DNMT1 molecular beacon HinP1I cleavage, fluorescence | inhibition, % at 10 µM | 2,300 compounds, 8% hits | AID 602385;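 active = average inhibition of at least 30% in the single-concentration confirmation test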
Beacon interf = shows spectral interference in the DNMT1 beacon assay; DNMT1 molecular beacon spectral interference counterscreen, fluorescence 485/520; activation (fluorescence interference), % at 10 µM; AID 602387; shares compounds with DNMT1 block; 2,300 compounds, 1% hits;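 active = activation of at least 30% at 10 µM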;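 note: DNMT1 catalytic domain with a HinP1I cleavage step and a FAM/dabcyl DNA beacon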
STEP conf = confirmation of human STEP phosphatase inhibitors; 520 compounds, 32% hits; shares compounds with STEP inh; AID 623866; recombinant STEP, OMFP fluorogenic substrate, fluorescence; inhibition, % at 20 µM; call rule not given here
Of the large screens only hits and unclear results are named; the others gave an inactive call (follow-up assays come after a bar, where shown). Hits are enriched below; roughly 2.1% of the tested compounds scored in any of these assays.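 Rule for the calls, unless noted: active = inhibition of at least 30% at 20 µM; inactive = the rest.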

CN(CCC#N)C(=O)COC(=O)c1c2c(nc3ccccc13)/C(=C\c1ccco1)CC2	SUMO1-SIM PPI 57, LMPTP block 67, DNMT1 block 77, Scp-1 inhibitor 84 (no result: GRK2 inh) | Scp1 confirm 53 | Scp-1 MG ctr inactive | Scp-1 Tm shift 10 | DNMT1 inh conf inactive | Beacon interf inactive
C/C(=N\NC(=O)CSc1nc2nc(C)cc(C)n2n1)c1ccccc1	none
COCCN(CCOC)Cc1cc(=O)oc2cc(C)ccc12	none (no result: GRK2 inh, Scp-1 inhibitor)
Cc1cc2c(N)cccc2nn1	STEP inh 75, SUMO1-SIM PPI 73, LMPTP block 93, DNMT1 block 127, Scp-1 inhibitor 60 | DNMT1 inh conf inactive | Beacon interf inactive
c1ccc(CNc2nc(NCC3CC3)nc3cc(-c4ccccc4)sc23)cc1	none (no result: GRK2 inh, Scp-1 inhibitor)
CN1OC[C@@H]2CN(Cc3cc(Cl)cc(Cl)c3)[C@H](c3cccc(-c4ccc(C#N)cc4)c3)C[C@@H]21	none (no result: GRK2 inh, Scp-1 inhibitor)
CCCCCn1c(N)c(-c2nc3ccccc3o2)c2c([N+](=O)[O-])nn(C)c(=O)c21	STEP inh 97, LMPTP block 83, DNMT1 block 92, Scp-1 inhibitor 99 | Scp1 confirm 73 | Scp-1 MG ctr inactive | Scp-1 Tm shift 5.4 | DNMT1 inh conf inactive | Beacon interf inactive | STEP conf 40
COC(=O)c1ccc(-c2nc3cc(Cl)c(N)cc3s2)cc1	DNMT1 block 56 | DNMT1 inh conf inactive | Beacon interf inactive
CCOC(=O)C1=C(O)/C(=C\c2ccc(CNC(=O)C(=O)Nc3ccccc3)o2)N=C1C	DNMT1 block 101, Scp-1 inhibitor 97 | Scp1 confirm 62 | Scp-1 MG ctr inactive | Scp-1 Tm shift 6.2 | DNMT1 inh conf inactive | Beacon interf inactive
Cc1c(CC(=O)NCCCCCC(=O)O)c(=O)oc2c(C)c3oc4c(c3cc12)CCCC4	STEP inh 97, Scp-1 inhibitor 94 | Scp1 confirm 94 | Scp-1 MG ctr inactive | Scp-1 Tm shift inactive | STEP conf 89
CN(CC(=O)Nc1cccc(F)c1)C(=O)CN1c2cccc3cccc(c23)S1(=O)=O	DNMT1 block 53 | DNMT1 inh conf inactive | Beacon interf inactive
Cc1ccc(CSc2nnc(SCC(=O)N/N=C/c3c[nH]c4ccccc34)s2)cc1	DNMT1 block 62 (no result: GRK2 inh) | DNMT1 inh conf inactive | Beacon interf inactive
O=C(c1coc(=O)c(Br)c1)N1CCOCC1	DNMT1 block 74, Scp-1 inhibitor 68 (no result: GRK2 inh) | Scp1 confirm 60 | Scp-1 MG ctr inactive | Scp-1 Tm shift inactive | DNMT1 inh conf inactive | Beacon interf inactive
O=C(Nc1cc([N+](=O)[O-])ccc1O)c1cccc(C(=O)Nc2cc([N+](=O)[O-])ccc2O)c1	STEP inh 99, SUMO1-SIM PPI 56, LMPTP block 97, Scp-1 inhibitor 98 | Scp1 confirm 96 | Scp-1 MG ctr inactive | Scp-1 Tm shift 16 | STEP conf 59
Cc1ccccc1-c1cc2nc(NCc3ccc4occc4c3)n(C)c(=O)c2s1	none (no result: GRK2 inh, Scp-1 inhibitor)
COc1ccc(C(C(=O)Nc2ccc(F)cc2)N2CCN(C(=O)c3ccco3)CC2)cc1 (stereo not given)	none (no result: STEP inh, GRK2 inh, DNMT1 block, Scp-1 inhibitor)
CCOC(=O)c1cc(-c2cc3ccccc3o2)nc2c1c(=O)[nH]c(=O)n2CCOC	none
O=C1NN(c2cccc(Br)c2)C(=O)/C1=C\c1ccc(N2CCOCC2)cc1	STEP inh 82, LMPTP block 66, DNMT1 block 65, Scp-1 inhibitor 52 | Scp1 confirm 48 | Scp-1 MG ctr inactive | Scp-1 Tm shift inactive | DNMT1 inh conf inactive | Beacon interf inactive | STEP conf 72
Cc1ccc([N+](=O)[O-])cc1NC(=O)Cc1cccs1	DNMT1 block 81, Scp-1 inhibitor 67 | Scp1 confirm 60 | Scp-1 MG ctr inactive | Scp-1 Tm shift 5.9 | DNMT1 inh conf inactive | Beacon interf inactive
COCCn1c(N)c(C#N)c2nc3ccccc3nc21	none
CCOC(=O)N=Nc1c(O)n(CC(=O)OC)c2ccccc12	none
CCOC(=O)C(=C1Nc2ccccc2N1)n1c(-c2cccnc2)nc2ccccc21	none (no result: STEP inh, GRK2 inh, DNMT1 block, Scp-1 inhibitor)
COc1ccc(Cn2c(-c3ccco3)nc3c(c(=O)c4ccccc4n3C)c2=O)cc1	STEP inh 80, SUMO1-SIM PPI 45, LMPTP block 69, Scp-1 inhibitor 91 | Scp1 confirm inactive | Scp-1 MG ctr inactive | STEP conf inactive
O=C(CSc1nnc(-c2ccco2)o1)c1ccc[nH]1	LMPTP block 53, DNMT1 block 55 | DNMT1 inh conf inactive | Beacon interf inactive
CC1CCCCC1NC(=O)COC(=O)c1c2c(nc3ccccc13)/C(=C\c1ccco1)CC2 (stereo not given)	LMPTP block 50, DNMT1 block 85, Scp-1 inhibitor 50 (no result: GRK2 inh) | Scp1 confirm 60 | Scp-1 MG ctr inactive | Scp-1 Tm shift 9.4 | DNMT1 inh conf inactive | Beacon interf inactive
O=C(O)CC/C(=N\Nc1ccc(S(=O)(=O)N2CCCC2)cc1[N+](=O)[O-])c1cccs1	STEP inh 97, Scp-1 inhibitor 63 (no result: GRK2 inh) | Scp1 confirm 57 | Scp-1 MG ctr inactive | Scp-1 Tm shift 16 | STEP conf 83
Cc1c(C(=O)O)cccc1-c1ccc(/C=N/n2cnnc2)o1	DNMT1 block 58, Scp-1 inhibitor 67 | Scp1 confirm 37 | Scp-1 MG ctr inactive | Scp-1 Tm shift inactive | DNMT1 inh conf inactive | Beacon interf inactive
N=C1/C(=C\c2ccc(Br)o2)C(=O)N=C2SC(CC(=O)N3CCCCC3)=NN12	SUMO1-SIM PPI 46, DNMT1 block 94, Scp-1 inhibitor 80 | Scp1 confirm 48 | Scp-1 MG ctr inactive | Scp-1 Tm shift 12 | DNMT1 inh conf inactive | Beacon interf inactive
CCCCCC(=O)NNC(=O)c1ccc(F)cc1	none
COc1ccc2cc3c(N)nn(C(=O)c4cccc([N+](=O)[O-])c4)c3nc2c1	STEP inh 98, SUMO1-SIM PPI 53, GRK2 inh 73, LMPTP block 66, DNMT1 block 77, Scp-1 inhibitor 98 | Scp1 confirm 79 | Scp-1 MG ctr inactive | Scp-1 Tm shift inactive | DNMT1 inh conf inactive | Beacon interf inactive | STEP conf inactive
Cc1cccc(C)c1NC(=O)C1(C)CSCC(=O)N1Cc1cccc(C(F)(F)F)c1 (stereo not given)	none (no result: STEP inh, GRK2 inh, DNMT1 block, Scp-1 inhibitor)

Source: PubChem
